Laboratory results: ChEMBL document CHEMBL4152256, “Structure-activity relationship of new antimalarial 1-aryl-3-susbtituted propanol derivatives: Synthesis, preliminary toxicity profiling, parasite life cycle stage studies, target exploration, and targeted delivery” (Eur J Med Chem, 2018)

Assays:
[1] = system: Plasmodium falciparum; test: Antiplasmodial activity against multidrug-resistant Plasmodium falciparum FCR-3 by [3H]-hypoxanthine incorporation assay; type: functional, organism-based, FCR-3/Gambia
Outline: (§1)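 Blood-stage P. falciparum 3D7 and FCR-3 were tested by a modified [3H]-hypoxanthine incorporation assay. Chloroquine was the reference in all runs.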

[2] = system: Plasmodium falciparum; test: Antiplasmodial activity against chloroquine-sensitive Plasmodium falciparum 3D7 by [3H]-hypoxanthine incorporation assay; type: functional, organism-based; outline: as §1
[3] = Cytotoxicity against human HepG2A16 cells by MTT assay; type: cell-based
Outline: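 MTT viability assay on HepG2-A16 cells, giving CC50 values.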

[4] = Selectivity index, ratio of CC50 for human HepG2A16 cells by MTT assay to IC50 for multidrug-resistant Plasmodium falciparum FCR-3; type: toxicity; settings: for selectivity ratio: HepG2A16 cells, read-out: Ratio CC50/IC50
Outline: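 HepG2-A16 human hepatoma cells were tested by MTT viability assay to give CC50. Blood-stage activity was measured against the multidrug-resistant P. falciparum FCR-3 strain by [3H]-hypoxanthine incorporation to give IC50. SI = CC50 HepG2 / FCR-3 IC50.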

[5] = Genotoxicity in Salmonella typhimurium TA1535 harboring pSK1002 assessed as survival at 0.125 mg/ml in absence of Sprague-Dawley rat liver S9 fraction after by SOS/umu assay relative to control; type: toxicity, organism-based; settings: salmonella enterica subsp. enterica serovar typhimurium, read-out: Survival
[6] = Genotoxicity in Salmonella typhimurium TA1535 harboring pSK1002 assessed as umu gene induction at 0.125 mg/ml in absence of Sprague-Dawley rat liver S9 fraction after by SOS/umu assay relative to control; type: toxicity, organism-based; settings: salmonella enterica subsp. enterica serovar typhimurium, read-out: FC
[7] = Genotoxicity in Salmonella typhimurium TA1535 harboring pSK1002 assessed as survival at 0.125 mg/ml in presence of Sprague-Dawley rat liver S9 fraction after by SOS/umu assay relative to control; type: toxicity, organism-based; settings: salmonella enterica subsp. enterica serovar typhimurium, read-out: Survival
[8] = Genotoxicity in Salmonella typhimurium TA1535 harboring pSK1002 assessed as survival at 0.063 mg/ml in absence of Sprague-Dawley rat liver S9 fraction after by SOS/umu assay relative to control; type: toxicity, organism-based; settings: salmonella enterica subsp. enterica serovar typhimurium, read-out: Survival
[9] = Genotoxicity in Salmonella typhimurium TA1535 harboring pSK1002 assessed as umu gene induction at 0.063 mg/ml in absence of Sprague-Dawley rat liver S9 fraction after by SOS/umu assay relative to control; type: toxicity, organism-based; settings: salmonella enterica subsp. enterica serovar typhimurium, read-out: FC
[10] = Genotoxicity in Salmonella typhimurium TA1535 harboring pSK1002 assessed as survival at 0.063 mg/ml in presence of Sprague-Dawley rat liver S9 fraction after by SOS/umu assay relative to control; type: toxicity, organism-based; settings: salmonella enterica subsp. enterica serovar typhimurium, read-out: Survival
[11] = Genotoxicity in Salmonella typhimurium TA1535 harboring pSK1002 assessed as umu gene induction at 0.063 mg/ml in presence of Sprague-Dawley rat liver S9 fraction after by SOS/umu assay relative to control; type: toxicity, organism-based; settings: salmonella enterica subsp. enterica serovar typhimurium, read-out: FC
[12] = Genotoxicity in Salmonella typhimurium TA1535 harboring pSK1002 assessed as survival at 0.031 mg/ml in absence of Sprague-Dawley rat liver S9 fraction after by SOS/umu assay relative to control; type: toxicity, organism-based; settings: salmonella enterica subsp. enterica serovar typhimurium, read-out: Survival
[13] = Genotoxicity in Salmonella typhimurium TA1535 harboring pSK1002 assessed as umu gene induction at 0.031 mg/ml in presence of Sprague-Dawley rat liver S9 fraction after by SOS/umu assay relative to control; type: toxicity, organism-based; settings: salmonella enterica subsp. enterica serovar typhimurium, read-out: FC
[14] = Genotoxicity in Salmonella typhimurium TA1535 harboring pSK1002 assessed as survival at 0.016 mg/ml in absence of Sprague-Dawley rat liver S9 fraction after by SOS/umu assay relative to control; type: toxicity, organism-based; settings: salmonella enterica subsp. enterica serovar typhimurium, read-out: Survival
[15] = Genotoxicity in Salmonella typhimurium TA1535 harboring pSK1002 assessed as umu gene induction at 0.016 mg/ml in absence of Sprague-Dawley rat liver S9 fraction after by SOS/umu assay relative to control; type: toxicity, organism-based; settings: salmonella enterica subsp. enterica serovar typhimurium, read-out: FC
[16] = Genotoxicity in Salmonella typhimurium TA1535 harboring pSK1002 assessed as survival at 0.016 mg/ml in presence of Sprague-Dawley rat liver S9 fraction after by SOS/umu assay relative to control; type: toxicity, organism-based; settings: salmonella enterica subsp. enterica serovar typhimurium, read-out: Survival
[17] = Genotoxicity in Salmonella typhimurium TA1535 harboring pSK1002 assessed as umu gene induction at 0.016 mg/ml in presence of Sprague-Dawley rat liver S9 fraction after by SOS/umu assay relative to control; type: toxicity, organism-based; settings: salmonella enterica subsp. enterica serovar typhimurium, read-out: FC
[18] = Genotoxicity in Salmonella typhimurium TA1535 harboring pSK1002 assessed as survival at 0.008 mg/ml in absence of Sprague-Dawley rat liver S9 fraction after by SOS/umu assay relative to control; type: toxicity, organism-based; settings: salmonella enterica subsp. enterica serovar typhimurium, read-out: Survival
[19] = Genotoxicity in Salmonella typhimurium TA1535 harboring pSK1002 assessed as umu gene induction at 0.008 mg/ml in absence of Sprague-Dawley rat liver S9 fraction after by SOS/umu assay relative to control; type: toxicity, organism-based; settings: salmonella enterica subsp. enterica serovar typhimurium, read-out: FC
[20] = Genotoxicity in Salmonella typhimurium TA1535 harboring pSK1002 assessed as survival at 0.008 mg/ml in presence of Sprague-Dawley rat liver S9 fraction after by SOS/umu assay relative to control; type: toxicity, organism-based; settings: salmonella enterica subsp. enterica serovar typhimurium, read-out: Survival
[21] = Genotoxicity in Salmonella typhimurium TA1535 harboring pSK1002 assessed as umu gene induction at 0.008 mg/ml in presence of Sprague-Dawley rat liver S9 fraction after by SOS/umu assay relative to control; type: toxicity, organism-based; settings: salmonella enterica subsp. enterica serovar typhimurium, read-out: FC
[22] = Genotoxicity in Salmonella typhimurium TA1535 harboring pSK1002 assessed as survival at 0.004 mg/ml in absence of Sprague-Dawley rat liver S9 fraction after by SOS/umu assay relative to control; type: toxicity, organism-based; settings: salmonella enterica subsp. enterica serovar typhimurium, read-out: Survival
[23] = Genotoxicity in Salmonella typhimurium TA1535 harboring pSK1002 assessed as umu gene induction at 0.004 mg/ml in absence of Sprague-Dawley rat liver S9 fraction after by SOS/umu assay relative to control; type: toxicity, organism-based; settings: salmonella enterica subsp. enterica serovar typhimurium, read-out: FC
[24] = Genotoxicity in Salmonella typhimurium TA1535 harboring pSK1002 assessed as umu gene induction at 0.004 mg/ml in presence of Sprague-Dawley rat liver S9 fraction after by SOS/umu assay relative to control; type: toxicity, organism-based; settings: salmonella enterica subsp. enterica serovar typhimurium, read-out: FC
[25] = Genotoxicity in Salmonella typhimurium TA1535 harboring pSK1002 assessed as umu gene induction at 0.002 mg/ml in absence of Sprague-Dawley rat liver S9 fraction after by SOS/umu assay relative to control; type: toxicity, organism-based; settings: salmonella enterica subsp. enterica serovar typhimurium, read-out: FC
[26] = Genotoxicity in Salmonella typhimurium TA1535 harboring pSK1002 assessed as survival at 0.002 mg/ml in presence of Sprague-Dawley rat liver S9 fraction after by SOS/umu assay relative to control; type: toxicity, organism-based; settings: salmonella enterica subsp. enterica serovar typhimurium, read-out: Survival
[27] = Genotoxicity in Salmonella typhimurium TA1535 harboring pSK1002 assessed as umu gene induction at 0.002 mg/ml in presence of Sprague-Dawley rat liver S9 fraction after by SOS/umu assay relative to control; type: toxicity, organism-based; settings: salmonella enterica subsp. enterica serovar typhimurium, read-out: FC
[28] = Genotoxicity in Salmonella typhimurium TA1535 harboring pSK1002 assessed as survival at 0.001 mg/ml in absence of Sprague-Dawley rat liver S9 fraction after by SOS/umu assay relative to control; type: toxicity, organism-based; settings: salmonella enterica subsp. enterica serovar typhimurium, read-out: Survival
[29] = Genotoxicity in Salmonella typhimurium TA1535 harboring pSK1002 assessed as umu gene induction at 0.001 mg/ml in presence of Sprague-Dawley rat liver S9 fraction after by SOS/umu assay relative to control; type: toxicity, organism-based; settings: salmonella enterica subsp. enterica serovar typhimurium, read-out: FC
[30] = Plasmodium falciparum, FCR-3/Gambia, 3 h

| Compound | viability at 0.125 mg/ml [5] [%] | fold induction at 0.125 mg/ml [6] | viability at 0.125 mg/ml [7] [%] | viability at 0.063 mg/ml [8] [%] | fold induction at 0.063 mg/ml [9] | viability at 0.063 mg/ml [10] [%] | fold induction at 0.063 mg/ml [11] | viability at 0.031 mg/ml [12] [%] | fold induction at 0.031 mg/ml [13] | viability at 0.016 mg/ml [14] [%] | fold induction at 0.016 mg/ml [15] | viability at 0.016 mg/ml [16] [%] | fold induction at 0.016 mg/ml [17] | viability at 0.008 mg/ml [18] [%] | fold induction at 0.008 mg/ml [19] | viability at 0.008 mg/ml [20] [%] | fold induction at 0.008 mg/ml [21] | viability at 0.004 mg/ml [22] [%] | fold induction at 0.004 mg/ml [23] | fold induction at 0.004 mg/ml [24] | also measured |
| --- | --- | --- | --- | --- | --- | --- | --- | --- | --- | --- | --- | --- | --- | --- | --- | --- | --- | --- | --- | --- | --- |
| COc1ccccc1C1=CCN(CCC(O)c2ccc(F)c3ccccc23)CC1 (configuration not stated) | 114 | 0.4 | 79.1 | 90.7 | 0.5 | 76 | 0.6 | 47.2 | 0.5 | 50.6 | 1.2 | 84 | 0.8 | 76.4 | 0.8 | 96.9 | 0.7 | 76.7 | 0.9 | 0.8 | IC50 [1, 30]: 1.3 µM; IC50 ([2]; Plasmodium falciparum, 3D7): 0.1 µM; CC50 ([3]; HepG2A16 cells): 17.7 µM; selectivity ratio [4]: 14; fold induction at 0.002 mg/ml [25]: 0.9; viability at 0.002 mg/ml [26]: 101%; fold induction at 0.002 mg/ml [27]: 0.9; viability at 0.001 mg/ml [28]: 81.7%; fold induction at 0.001 mg/ml [29]: 0.8 |
| N#Cc1ccc(C(O)CCN2CC=C(c3ccc(F)cc3)CC2)cc1 (configuration not stated) | 87.9 | 1.1 | 108 | 82.3 | 1.2 | 101 | 1.1 | 77.3 | 0.8 | 85.1 | 1.1 | 126 | 0.9 | 89.4 | 1.1 | 108 | 1 | 94.7 | 0.9 | 0.8 | IC50 [1, 30]: 1.33 µM; IC50 ([2]; Plasmodium falciparum, 3D7): 8.48 µM; CC50 ([3]; HepG2A16 cells): 82.4 µM; selectivity ratio [4]: 62; fold induction at 0.002 mg/ml [25]: 0.9; viability at 0.002 mg/ml [26]: 97.8%; fold induction at 0.002 mg/ml [27]: 1.1; viability at 0.001 mg/ml [28]: 109%; fold induction at 0.001 mg/ml [29]: 1.1 |
| COc1ccccc1N1CCN(CCC(O)c2ccc(F)cc2)CC1 (stereo in doubt; 66) | 107 | 0.9 | 89.8 | 108 | 0.9 | 100 | 0.9 | 116 | 0.9 | 108 | 1 | 82.8 | 1.1 | 114 | 1 | 88.2 | 1 | 108 | 1.1 | 1 | IC50 [1]: 0.19 µM; IC50 [2]: 7.31 µM; CC50 [3]: 19.5 µM; Ratio CC50/IC50 [4]: 103; fold induction at 0.002 mg/ml [25]: 1; viability at 0.002 mg/ml [26]: 80.7%; fold induction at 0.002 mg/ml [27]: 1.2; viability at 0.001 mg/ml [28]: 110%; fold induction at 0.001 mg/ml [29]: 1.3 |
